TCR CD3 inh: human TCR-CD3 binding inhibition. TAMRA-labeled TCR probe fluorescence, biochemical. inhibition, % at 9.4 µM. 360,000 compounds, 0.37% hits. AID 651800; in the data active = inhibition above about 19%;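 note: recombinant mutant TCR 2C K166C tagged with TAMRA read by polarization; 0% = receptor in buffer alone and 100% = receptor with positive control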
Tn7 DDE FP: DD(E)-Tn7 binding inhibition, primary FP screen. FP displacement of FITC-Tn7 peptide from fibrin DD(E); 0% = median of compound wells per plate. inhibition, % at 8.3 µM. 370,000 compounds, 0.13% hits. P02675;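 active = inhibition above the mean of compounds falling within the control limits plus 3 SD of them, cut at about 14% in these data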;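 note: 0% = plate median of compound wells and 100% = 10 µM Aha-Tn7 peptide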
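Assay system: human fibrin DD(E). Input: DD(E) 2 µM final. Medium: Tris buffer with calcium and detergent, pH 7.8. Compound dosing: single point at 8.3 µM. Timing: 10 min plus 3 h, room temperature. Technique: fluorescence polarization of the labelled Tn7 tracer. Read-out: percent inhibition. Replicates: singlicate testing.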
DDE Tn6 FP inh: inhibitors of Tn6 peptide binding to human fibrin DD(E). P02675. Fibrin DD(E) TRITC-Tn6 fluorescence polarization displacement. inhibition, % at 8.3 µM. 370,000 compounds, 0.21% hits. AID 720509;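 active = inhibition above a per-campaign cutoff: mean of compounds within control limits plus 3 SD, cut at about 15% in these data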;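 note: 0% = median of all compound wells on the plate and 100% = blocking peptide control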
mABHD4 FP: inhibits mouse alpha/beta hydrolase domain 4. purified mABHD4, FP-Rh probe fluorescence polarization. inhibition, % at 8.92 µM. 370,000 compounds, 0.54% hits. AID 720543;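 active = inhibition exceeding the mean over every tested compound plus 3 SD, cut at about 30% in these data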;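 note: 0% = plate median of compound wells and 100% = S159A mutant with DMSO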
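Test system: mouse ABHD4 enzyme, wild type. Reagent: FP-Rh fluorescent activity-based probe, added after compound pre-incubation. Timing: pre-incubation 45 min, probe exposure 60 min, at 25 °C. Technique: FP readout, ex 525 nm / em 598 nm. Benchmarks: high control S159A mutant with DMSO, low control median of compound wells.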
HTRA1 inhibitor: blocks human HTRA1 serine peptidase; Q92743; recombinant HTRA1, FP-rhodamine activity-based probe, fluorescence polarization; inhibition, % at 5.96 µM; 340,000 compounds, 0.5% hits; AID 504803; in the data active = inhibition above about 36%;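 note: 0% = enzyme with DMSO and 100% = wells lacking enzyme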
SIAE inh: blocks human sialic acid acetylesterase; Q9HAT2; SIAE FP-Rh probe binding, fluorescence polarization; inhibition, % at 9.66 µM; 370,000 compounds, 0.69% hits; AID 1053197;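 active = inhibition above a cutoff: mean of compounds within the control limits plus 3 SD of those, cut at about 17% in these data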;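 note: 0% = plate median of compound wells and 100% = probe without SIAE protein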
Target sequence (Q9HAT2 whole entry, looked up): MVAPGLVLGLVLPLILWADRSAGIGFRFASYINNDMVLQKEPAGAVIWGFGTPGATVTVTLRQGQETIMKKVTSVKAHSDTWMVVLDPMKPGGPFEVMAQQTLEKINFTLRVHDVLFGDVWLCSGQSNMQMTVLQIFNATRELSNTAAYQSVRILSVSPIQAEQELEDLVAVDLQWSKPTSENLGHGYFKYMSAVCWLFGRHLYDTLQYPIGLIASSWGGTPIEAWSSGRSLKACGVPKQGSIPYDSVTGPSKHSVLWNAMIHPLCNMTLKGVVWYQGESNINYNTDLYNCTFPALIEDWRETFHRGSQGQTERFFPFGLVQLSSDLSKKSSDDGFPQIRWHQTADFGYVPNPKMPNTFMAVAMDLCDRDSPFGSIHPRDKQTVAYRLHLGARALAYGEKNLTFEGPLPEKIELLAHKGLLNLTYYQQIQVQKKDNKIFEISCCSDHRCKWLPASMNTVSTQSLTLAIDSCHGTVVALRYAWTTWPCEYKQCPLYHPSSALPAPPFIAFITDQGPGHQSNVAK
Tn7 DDE conf: DD(E)-Tn7 binding inhibition, FP confirmation | shares compounds with Tn7 DDE FP | inhibition, % at 8.3 µM | FP displacement of TRITC-Tn7 peptide from DD(E); 0% set at plate's compound-well median | 460 compounds, 5% hits;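 active = inhibition above the campaign cutoff, the mean of compounds within control limits plus 3 SD, cut at about 14% in these data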;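 note: 100% = median FP of high control wells holding Aha-Tn7 inhibitor peptide; displacers lower polarization since freed probe rises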
DDE Tn7 FP ctr: counter-screen hit for Tn7 peptide-fibrin DD(E) binding disruption. inhibition, % at 8.3 µM. shares compounds with Tn7 DDE FP. TRITC-Tn7 probe displacement, fluorescence polarization. AID 720633. 460 compounds, 3% hits;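 active = inhibition above the cutoff, the mean of compounds lying between the control bounds plus 3 SD of those compounds, cut at about 17% in these data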;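 note: 0% = median of compound sample wells and 100% = excess unlabeled Aha-Tn7 peptide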
* marks the source's active call; other numbers are inactive results; . = not tested or not shown. Compounds with a hit are over-represented: about 1.8% of the library has one in this group of screens.

SMILES | TCR CD3 inh | Tn7 DDE FP | DDE Tn6 FP inh | mABHD4 FP | HTRA1 inhibitor | SIAE inh | Tn7 DDE conf | DDE Tn7 FP ctr
CC1(c2ccc(Cl)cc2)NC(=O)N(CC(=O)N2CCc3ccccc3C2)C1=O (configuration not stated) | 5 | 15* | 3 | -6 | 10 | 0 | 11 | 5
COC(=O)[C@]12C[C@H](CC(=O)NCc3cccc(C(F)(F)F)c3)C(=O)N(Cc3cccc4ccccc34)C1=C[C@H](C(C)(C)C)O[C@@H]2C | . | -2 | 8 | -10 | . | -2 | . | .
O=C1C=CC(O)(c2cc(=O)c3c(O)cc(O)cc3o2)C=C1 | -2 | 14* | 0 | 3 | -6 | 3 | 5 | 2
N#CC1=C2C=Cc3ccccc3N2CCCC1=O | 0 | 16* | 5 | -14 | 4 | -2 | 2 | 0
O=C(CSc1nc(-c2ccccc2)cc(=O)[nH]1)Nc1ccc(F)c(F)c1 | -7 | 14* | 1 | 3 | -9 | -11 | 1 | -3
CCC1CCc2sc(C(=O)OCC(=O)N(CCOC)c3c(N)n(Cc4ccccc4)c(=O)[nH]c3=O)cc2C1 (configuration not stated) | 1 | -2 | -9 | 5 | -50 | 6 | . | .
COC(=O)c1ccc(C2NC(=O)CCC2[N+](=O)[O-])cc1 (configuration not stated) | 4 | 14* | -9 | -15 | 18 | -7 | 3 | -10
O=C(c1ccncc1)N1CCC(Oc2cccnc2)CC1 | . | 0 | -1 | -1 | . | 0 | . | .
CCCCCCCCn1ccc(=N)cc1 | 2 | 6 | -1 | 2 | 6 | -3 | . | .
COc1cc([N+](=O)[O-])ccc1NC(=S)NNC(=O)CCC(=O)Nc1ccccc1Cl | 1 | 15* | 5 | 8 | 2 | 15 | 7 | -1
COc1ccc(CC(=O)NCc2ccc3c(c2)cc(C)n3C)cc1OC | 8 | 6 | 0 | 1 | 8 | 8 | . | .
S=C(N/N=C/c1ccc2ncccc2c1)Nc1cccnc1 | -9 | 3 | -6 | 0 | -3 | -5 | . | .
CC(C)(C)c1cc[n+](-c2[nH]c(=O)sc2/C=N/NC([S-])=Nc2ccccc2)cc1 | -3 | 20* | -4 | 24 | 27 | 9 | -6 | -11
CCOC(=O)C1=CCN(S(=O)(=O)c2cccc(Cl)c2)C1c1cccc(Cl)c1 (configuration not stated) | 10 | 16* | -1 | -10 | . | 1 | -5 | -9
O=C(Cn1nnc(-c2ccncc2)n1)Nc1ccc(Cl)cc1 | . | -2 | -4 | -7 | . | 7 | . | .
CC(C)(C)c1ccc(S(=O)(=O)N2CCC(c3cn4ccccc4n3)CC2)cc1 | . | -11 | 5 | 2 | . | -3 | . | .
Cc1ccc(N/C=C/C(=O)c2ccc(C)cc2)cc1 | 1 | 15* | 4 | -6 | -24 | 0 | 3 | 3
COc1ccccc1C(=O)NCC(=O)OCC(=O)Nc1ccc2[nH]c(=O)[nH]c2c1 | 1 | 15* | 3 | -5 | -1 | 3 | 5 | -5
C#CCCC(=O)Nc1sc2c(c1-c1nc3ccccc3s1)CCN(C(C)C)C2 | . | 16* | 4 | 7 | . | -3 | 14* | 6
CC(=O)Nc1ccc(NC(=O)c2c([N+](=O)[O-])cnn2C)cc1 | 8 | 15* | 5 | 1 | 3 | 11 | 3 | 2
COc1ccccc1NS(=O)(=O)c1cc(Cl)ccc1OC | 2 | 14* | 4 | -2 | -8 | 2 | 10 | 7
COc1ccc(-c2cc(C(=O)NN=Cc3ccc(C)s3)[nH]n2)cc1 | . | 4 | -10 | -14 | . | -18 | . | .
CN1CCN(S(=O)(=O)c2ccc(NC(=O)c3ccccc3Cl)cc2)CC1 | -5 | -4 | -4 | -5 | 1 | -2 | . | .
CCC(=O)NC(c1ccco1)c1cc(Cl)c2ccccc2c1O (configuration not stated) | 5 | 0 | -1 | 1 | -4 | 3 | . | .
CSc1ccc(C2C(C(=O)c3ccco3)=C(O)C(=O)N2c2nnc(SC)s2)cc1 (configuration not stated) | -4 | 26* | 3 | -15 | -9 | 2 | -4 | -12
SMILES | TCR CD3 inh | Tn7 DDE FP | DDE Tn6 FP inh | mABHD4 FP | HTRA1 inhibitor | SIAE inh | Tn7 DDE conf | DDE Tn7 FP ctr
COc1ccc(S(=O)(=O)N2CCC(C(=O)N3CCCC3)CC2)cc1Cl | -5 | 15* | -1 | 1 | 2 | 5 | 5 | 3
N#Cc1ccc(OC[C@@H](O)CN2CCC(C(O)(c3ccccc3)c3ccccc3)CC2)cc1F | . | -7 | 4 | 4 | . | -4 | . | .
COc1ccc(S(=O)(=O)N2CCOCC2)cc1NC(=O)CCCOc1ccc(C(C)=O)cc1 | 5 | 2 | -2 | 0 | 0 | -1 | . | .
COc1ccc(C=Cc2ccc3ccccc3n2)c(OC)c1 | 9 | 27* | 8 | 15 | -13 | 9 | 6 | 5
COc1ccccc1-c1ccc2c(c1)C(C)(Cc1cccc(C#N)c1)C(=O)N2 (configuration not stated) | 1 | 16* | -2 | -16 | . | 1 | 4 | -1
CC1=NN(c2ccc(C(=O)O)cc2)C(=O)/C1=C/c1ccc(-c2ccccc2F)o1 | . | . | . | . | 0 | . | . | .
COc1ccccc1NC(=O)c1sc2nc(-c3ccco3)ccc2c1N | . | . | . | . | -4 | . | . | .
Cc1cccc(-c2cccc3c4c([nH]c23)[C@@H]2C[C@H](N(C)C(=O)NC3CCCCC3)[C@H]([C@H](C)O)CN2CC4)c1 | . | -8 | 1 | 5 | . | -3 | . | .
O=C(O)c1ccccc1NCc1cccnc1 | 0 | 2 | -9 | 1 | . | 2 | . | .
C=CCNS(=O)(=O)c1ccc(OCC(=O)OC)cc1 | -8 | 16* | -1 | 1 | 6 | -2 | -7 | -8
CC(NC(=O)COC(=O)[C@@H]1CCCN1S(=O)(=O)c1ccccc1F)C12CC3CC(CC(C3)C1)C2 (some centres not stated) | 8 | 14* | 3 | -1 | -27 | -6 | 0 | 0
COc1ccc(CCC(=O)N2CCN(c3ccccc3)CC2)cc1OC | 2 | 15* | 1 | 0 | 12 | 0 | -3 | -14

Source: PubChem (The Scripps Research Institute Molecular Screening Center)
